One assay has as its target T1, Replicative DNA helicase (Pseudomonas aeruginosa (strain ATCC 15692 / PAO1 / 1C / PRS 101 / LMG12228), UniProt Q9HUN3).
T1 sequence (Q9HUN3 whole entry): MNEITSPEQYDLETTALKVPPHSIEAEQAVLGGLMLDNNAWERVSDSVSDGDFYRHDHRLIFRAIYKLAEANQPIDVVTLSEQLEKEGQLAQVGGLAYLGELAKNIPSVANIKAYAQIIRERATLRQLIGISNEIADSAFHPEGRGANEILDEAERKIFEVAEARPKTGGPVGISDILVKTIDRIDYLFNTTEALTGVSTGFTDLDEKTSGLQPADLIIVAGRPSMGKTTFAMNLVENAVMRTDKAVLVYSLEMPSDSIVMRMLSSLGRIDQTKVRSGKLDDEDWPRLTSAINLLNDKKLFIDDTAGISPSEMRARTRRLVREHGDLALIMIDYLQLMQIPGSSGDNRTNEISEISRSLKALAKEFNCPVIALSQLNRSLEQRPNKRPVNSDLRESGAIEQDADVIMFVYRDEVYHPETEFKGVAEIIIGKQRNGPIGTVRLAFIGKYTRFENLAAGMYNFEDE
Put plainly: Inhibition of Pseudomonas aeruginosa DnaB helicase.

The next assay relates to Pseudomonas aeruginosa. Put plainly: Antibacterial activity against permeability barrier deficient Pseudomonas aeruginosa Z61. It counts as functional. Summed up: (§1)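 MIC by broth dilution following NCCLS standard M7-A4 for aerobically growing bacteria, reported in µg/mL. Strains were S. aureus RN4220, tolC-deficient hypersusceptible E. coli LBB925, and permeability-barrier-deficient P. aeruginosa Z61.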

In assay [1] the test system is Staphylococcus aureus. Put plainly: Antibacterial activity against Staphylococcus aureus RN4220. It counts as functional. Summed up:
as §1

In the next assay the test system is Escherichia coli. Nature of the assay: Antibacterial activity against tolC deficient Escherichia coli LBB925. The class given is functional. The method, boiled down: as §1
Assay [2] relates to HeLa. Nature of the assay: Cytotoxicity against HeLa cells by MTS assay at 12.5 uM measured as percentage survival. The class given is functional, Homo sapiens. Summed up: (§2)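 HeLa cells were exposed to the compound at three concentrations (12.5, 25 and 50 µM). Viability was read by MTS assay and expressed as % survival.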
(Formazan colour is commonly taken as a measure of viable cells.)

Assay [3] relates to HeLa. Put plainly: Cytotoxicity against HeLa cells by MTS assay at 50 uM measured as percentage survival. The class given is functional, Homo sapiens. The method, boiled down: as §2
Assay [4] deals with HeLa. Put plainly: Cytotoxicity against HeLa cells by MTS assay at 25 uM measured as percentage survival. The class given is functional, Homo sapiens. Summed up:
as §2

Assay [5] has as its system Staphylococcus aureus. Put plainly: Antibacterial activity against Staphylococcus aureus infected in mouse at 0.2 mL. It counts as functional, organism-based.

Each structure is given as a SMILES string. ≈ marks a conversion by molar mass, not a printed value. Calls of active or inactive are those of the source.

For the molecule `CC(=O)c1ccc(Nc2nc(Nc3ccc(Br)cc3)nc(Nc3ccc(Br)cc3)n2)cc1`, the concentration for half-maximal inhibition (IC50) (usually the midpoint of a concentration-inhibition curve) against Replicative DNA helicase worked out at 6 µM. Besides, the MIC against Pseudomonas aeruginosa, in the assay with Staphylococcus aureus [1] and against Escherichia coli was > 64 µg/mL each time.

`CC(C)CN1CCN(c2nc(Nc3ccc(F)c(F)c3)nc(Nc3ccc(F)c(F)c3)n2)CC1` had a 50% inhibitory concentration (IC50) on Replicative DNA helicase of 5 µM. In addition, the Activity with HeLa [2] turned out to be 99%; in the assay on HeLa [3], 86%; in the assay with HeLa [4], 99%. For the same molecule, the results for the MIC against Pseudomonas aeruginosa, in the assay on Staphylococcus aureus [1] and against Escherichia coli were > 128 µg/mL, 4 µg/mL (≈ 8.41 µM) and > 128 µg/mL, respectively.

`CN1CCN(c2nc(Nc3ccc(F)cc3)nc(Nc3ccc(F)cc3)n2)CC1` yielded an IC50 on Replicative DNA helicase of 22 µM. Further, the Activity turned out to be 100% in the assay with HeLa [2], 11% in the assay on HeLa [3] and 64% in the assay on HeLa [4]. Moreover, the MIC (as a rule, the smallest concentration in the dilution series that meets the test's criterion for growth inhibition) in the assay with Pseudomonas aeruginosa is > 128 µg/mL; in the assay with Staphylococcus aureus [1] it was 32 µg/mL (≈ 80.5 µM); against Escherichia coli, 16 µg/mL (≈ 40.3 µM).

Take `COc1ccc(Nc2nc(NCCN3CCOCC3)nc(Nc3ccc(OC)cc3)n2)cc1`: the IC50 at Replicative DNA helicase was > 100 µM.

As for `Clc1ccc(Nc2nc(NCCN3CCOCC3)nc(Nc3ccccc3)n2)cc1`, the IC50 against Replicative DNA helicase stood at 65 µM. The Activity in the assay on HeLa [2] amounted to 98%; with HeLa [3], 14%; in the assay with HeLa [4], 74%. In addition, the MIC is > 128 µg/mL in the assay on Pseudomonas aeruginosa, 64 µg/mL (≈ 150 µM) in the assay on Staphylococcus aureus [1] and 16 µg/mL (≈ 37.6 µM) in the assay with Escherichia coli.

Consider `Fc1ccc(Nc2nc(NCCN3CCOCC3)nc(Nc3ccc(F)c(F)c3)n2)cc1F`, for which, on Replicative DNA helicase, it took 19 µM to reach half-maximal inhibition (IC50). Moreover, the Activity in the assay with HeLa [2] is reported as 101%; in the assay on HeLa [3], 47%; in the assay with HeLa [4], 91%. For the same molecule, the MIC was > 128 µg/mL against Pseudomonas aeruginosa, 16 µg/mL (≈ 34.5 µM) in the assay with Staphylococcus aureus [1] and 16 µg/mL (≈ 34.5 µM) in the assay with Escherichia coli.

Consider `OCCN1CCN(c2nc(Nc3ccc(F)c(F)c3)nc(Nc3ccc(F)c(F)c3)n2)CC1`, for which, at Replicative DNA helicase, the midpoint of inhibition, the IC50, lay at 18 µM. In addition, the Activity with HeLa [2] was 80%; with HeLa [3], 47%; in the assay on HeLa [4] it was 91%. In addition, the MIC is > 128 µg/mL in the assay on Pseudomonas aeruginosa, 16 µg/mL (≈ 34.5 µM) in the assay with Staphylococcus aureus [1] and 16 µg/mL (≈ 34.5 µM) with Escherichia coli.

`Fc1ccc(Nc2nc(Nc3ccc(F)c(F)c3)nc(N3CCN(Cc4ccccc4)CC3)n2)cc1F` gave an IC50 at Replicative DNA helicase of 6 µM. Moreover, the Activity was determined as 96% in the assay on HeLa [2], 97% in the assay on HeLa [3] and 99% with HeLa [4]. Besides, the MIC in the assay with Pseudomonas aeruginosa, against Staphylococcus aureus [1] and in the assay on Escherichia coli was > 128 µg/mL in each case.

`OCCN1CCN(c2nc(Nc3ccc(F)cc3)nc(Nc3ccc(F)cc3)n2)CC1` showed an IC50 at Replicative DNA helicase of 23 µM. Further, the Activity was 101% with HeLa [2], 51% in the assay on HeLa [3] and 104% in the assay on HeLa [4]. In addition, the MIC in the assay with Pseudomonas aeruginosa was > 128 µg/mL; against Staphylococcus aureus [1], 64 µg/mL (≈ 150 µM); against Escherichia coli, 32 µg/mL (≈ 74.9 µM).

For the molecule `c1ccc(Nc2nc(NCCN3CCOCC3)nc(Nc3ccccc3)n2)cc1`, the IC50 against Replicative DNA helicase is > 100 µM.

On to `Clc1ccc(Nc2nc(NCCN3CCOCC3)nc(Nc3ccc(Cl)cc3)n2)cc1`, for which the IC50 against Replicative DNA helicase was determined as 20 µM. Also, the Activity in the assay on HeLa [2] turned out to be 103%; in the assay on HeLa [3] it was 6%; with HeLa [4] it was 90%. In addition, in the assay with Staphylococcus aureus [5], the result was inactive. Moreover, the minimum inhibitory concentration (MIC) against Pseudomonas aeruginosa is > 128 µg/mL; with Staphylococcus aureus [1], 4 µg/mL (≈ 8.69 µM); in the assay with Escherichia coli, > 128 µg/mL.

Turning to `Fc1ccc(Nc2nc(NCCN3CCOCC3)nc(Nc3ccc(F)cc3)n2)cc1`, the IC50 against Replicative DNA helicase was > 100 µM.

The molecule `Clc1cccc(Nc2nc(Nc3cccc(Cl)c3)nc(Nc3cccc(Cl)c3)n2)c1` yielded an IC50 on Replicative DNA helicase of 31 µM. Further, the Activity in the assay with HeLa [2] worked out at 74%; in the assay on HeLa [3], 64%; in the assay on HeLa [4], 83%. Besides, the MIC in the assay with Pseudomonas aeruginosa, against Staphylococcus aureus [1] and with Escherichia coli was > 128 µg/mL throughout.

On Replicative DNA helicase, `Fc1ccc(Nc2nc(Nc3ccc(F)c(F)c3)nc(N3CCN(CCOc4ccccc4)CC3)n2)cc1F` registered an IC50 of 5 µM. In addition, the Activity turned out to be 97% in the assay on HeLa [2], 99% in the assay on HeLa [3] and 100% in the assay with HeLa [4]. The MIC against Pseudomonas aeruginosa, against Staphylococcus aureus [1] and against Escherichia coli was > 128 µg/mL in each case.

As for `O=[N+]([O-])c1ccc(Nc2nc(NCCN3CCOCC3)nc(Nc3ccc(Cl)cc3)n2)cc1`, at Replicative DNA helicase, the half-inhibitory concentration (IC50) came to 5 µM. Moreover, the Activity is recorded as 78% in the assay on HeLa [2], 10% with HeLa [3] and 19% with HeLa [4]. In addition, the outcome in the assay on Staphylococcus aureus [5] was inactive. Further, the results for the MIC in the assay with Pseudomonas aeruginosa, in the assay with Staphylococcus aureus [1] and in the assay on Escherichia coli were > 128 µg/mL, 4 µg/mL (≈ 8.49 µM) and > 128 µg/mL, respectively.

Values taken from ChEMBL document CHEMBL1138995, “Triaminotriazine DNA helicase inhibitors with antibacterial activity” (Bioorg Med Chem Lett, 2006).
